# tolC growth inh: growth inhibitors of E. coli BW25113 tolC mutant. 2.2% of 65,000 active. OD615. growth inhibition, % at 10 µM (by protocol);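 active = growth inhibition at or above a cutoff equal to the mean over every tested compound plus 3 SD, cut at about 60% in these data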;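 note: growth measured after 20 h incubation at 37 °C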
#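 Doses: one dose of 10 µM final / Material: E. coli BW25113 ΔtolC::kan, tolC deletion mutant strain / Buffer or medium: LB with kanamycin 50 µg/mL / Evaluation: percent growth inhibition / Detection: optical density read at 615 nm / Incubation: 37 °C, 20 h exposure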
# Pyk2 oligo antag: Pyk2 (human) oligomerization antagonism; Q14289; Q293 cells, Pyk2 FERM NanoBiT luminescence; stronger effect = lower value; z-score (the deposit names both 25 µM and 10 µM); 0.83% of 99,000 active; AID 1347419;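 active = Z-score of -3 or lower, scaled per plate to the spread of control and sample wells; inactive = z-score above -3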;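 note: negative z-score means lost luminescence so less FERM oligomerization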
# Cav32 inh: human Cav3.2 channel inhibition, primary screen; 4% of 100,000 active; O95180; Cav3.2-expressing cells, Fluo-4 calcium fluorescence FDSS; stronger effect = lower value; B-score at 10 µM;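 active = single-dose well whose peak fluorescence ratio is a statistical outlier from its plate by either plate-standardised score or position-corrected B-score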
# PostGolgi ctrl: inhibits growth of the yeast control strain. efflux-deficient yeast background strain, growth absorbance A615, 16 h. inhibition, % at 10 µM. 5% of 98,000 active. AID 738
# Ecoli WT expand: E. coli BW25113 growth inhibition, expanded screen; OD600 absorbance; growth inhibition, % at 100 µM; 0.15% of 98,000 active; AID 710;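 active = growth inhibition above about 50% at one test dose, limit read from the data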;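 note: growth measured after 20 h incubation at 37 °C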
# PostGolgi yeast: growth inhibition of a yeast mutant, post-Golgi transport screen. post-Golgi transport phenotypic cell assay. inhibition, % at 10 µM. 0.9% of 98,000 active;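 note: yeast cells grown in 1536-well plates; yeast grown about 18 h at 30C before absorbance read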
# Active calls of the source: *; nt = no result given. Shown are actives, neighbours in structure and some others; about 8.7% of the full set was active somewhere. Cut-off read from the data, not from the text of the source, unless noted: active = inhibition above about 30%; inactive = the rest.
SMILES,tolC growth inh,Pyk2 oligo antag,Cav32 inh,PostGolgi ctrl,Ecoli WT expand,PostGolgi yeast
Cc1cccc(Nc2ccccc2)c1,-3.5,-0.49,1.47,9.3,-3.0,-5.7
CCOC(=O)c1[nH]c2cc(OC)c(OC)cc2c1NC(=O)CN1CCN(c2ccc(OC)cc2)C(C)C1 (stereo not drawn),nt,nt,-5.4*,16.1,-12.0,12.1
Cc1cccc(Cn2c(C(=O)OC(C)C)cc3c2ccn3C)c1,nt,-0.63,-2.83,9.8,1.0,-3.4
COc1ccc(C(=O)/C=C/c2cn(CN3CCN(C)CC3)c3ccccc23)cc1,nt,-2.64,nt,33.3*,0.0,3.8
COCCNc1cc(C)nc2c3c(C)cc(C)nc3nn12,-4.8,0.17,0.22,0.1,3.0,47.3*
CCOC(=O)C1CCCN(CC(=O)NC2=Nc3ccccc3N=C(C)C2c2ccccc2)C1 (stereo not drawn),46.1,-0.61,-6.21*,14.4,-21.0,-2.9
O=C(CCSc1ccc(Cl)cc1)NC12CC3CC(CC(C3)C1)C2,nt,-0.16,-3.21,42.6*,-16.0,8.6
O=S(=O)(Cc1ccccc1)/C1=C(\N2CCOCC2)CCCCCC1,0.0,0.55,0.00998,39.8*,-2.0,8.7
Clc1ccc(CSc2nnc(Cn3cnc4ccccc43)o2)cc1,28.8,-0.14,-4.71*,26.9,20.0,10.1
Cc1nn(Cc2ccccc2)c(N)c1C#N,-6.7,0.62,0.254,-7.6,4.0,-4.7
COc1ccc(Cl)cc1NC(=O)Nc1cccc([N+](=O)[O-])c1C,nt,-1.22,0.164,41.8*,-7.0,2.4
CCOC(=O)N1CCC(N(C(=O)Nc2ccc(Cl)c(Cl)c2)C(C)CC)CC1 (stereo not drawn),21.2,0.58,-3.21,39.2*,-8.0,0.2
CC1CCC(C(C)C)C(OC(=O)COC(=O)c2cccn2C)C1 (stereo not drawn),10.9,0.27,-4.3,4.8,-2.0,-8.0
Cc1cc2cc(CNC(=O)c3ccc4c(c3)OCO4)ccc2[nH]1,14.1,1.02,-0.402,nt,nt,nt
COc1ccc(S(=O)(=O)N2CCN(CC(=O)Nc3cccc(F)c3)CC2)cc1,5.7,-0.95,nt,4.9,-6.0,-4.5
C=CCn1c(SCC(=O)Nc2ncc(Cc3cc(C(F)(F)F)ccc3Cl)s2)nnc1-c1ccncc1,nt,-0.86,-0.274,-5.6,-17.0,2.2
COc1cc(NC(=O)c2nnn(Cc3ccc(SC)cc3)c2N)cc(OC)c1,38.7,nt,-0.0925,3.7,-7.0,7.1
O=C(Nc1ccc(Oc2cccc3ccccc23)cc1)c1ccco1,nt,-0.48,-2.18,11.9,-11.0,-6.3
COC(=O)c1sc(NC(=O)c2cc(-c3ccccc3)nc3ccccc23)c(C#N)c1C,nt,-2.9,-1.36,-2.3,-2.0,1.6
Cc1[nH]c2c(C)cccc2c1CCNC(=O)c1ccc2c(c1[N+](=O)[O-])C(=O)c1ccccc1C2=O,nt,-1,0.128,39.9*,-8.0,11.3
O=C(COc1ccccc1)Nc1ccccc1N1CCN(c2ccccc2)CC1,-7.6,-2.11,-3.16,1.1,-2.0,-2.7
Cc1occc1-c1nnc(SCC(=O)Nc2ccccc2-c2ccccc2)n1C,3.6,-0.14,-0.851,9.5,4.0,5.3
COc1ccc(-c2nc(C#N)c(N3CCc4ccccc4C3)o2)cc1OC,nt,-1.25,-0.236,32.9*,-8.0,4.6
O=C(COC(=O)c1cc(S(=O)(=O)N2CCOCC2)cs1)c1ccccc1,-21.2,-0.04,2.06,10.4,6.0,-5.1
C#CC1CN(Cc2ccccc2)CC(C#C)N1C (stereo not drawn),18.0,-0.04,1.04,-2.4,5.0,-1.6
Cc1nn(-c2ccccc2)c(C)c1C(=O)OCC(=O)NC(=O)NC1CCCC1,nt,-3.39*,-1.16,5.9,8.0,-0.9
COc1ccccc1/C=C/C=N/N1CCN(Cc2cccc3ccccc23)CC1,nt,-0.57,nt,0.1,-11.0,-7.3
Cc1nn(CCC(=O)NNC(=S)NCC(C)C)c(C)c1Br,nt,1.58,0.062,2.2,1.0,6.7
O=C1N2CN(C(c3ccccc3)c3ccccc3)CN=C2SC1(CO)CO,-23.7,0.11,nt,8.5,11.0,-3.1

# Screening results (PubChem)
